From the RNAGym collection of RNA variant scans (doi:10.1002/anie.201605470)

B1: Osa-1-4 twister ribozyme (parent)
chain: CCGCCUAACACUGCCAAUGCCGGUCCCAAGCCCGGAUAAAAGUGGAGGGGGCGG

Variants of: B1
Assay: self-cleavage, relative activity (ratio to wild type); higher = more cleavage; co-transcriptional
Procedure, shortened: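 A DNA template for a 54-nucleotide Oryza sativa twister ribozyme was synthesised with 97 % wild-type base and 1 % of each other base at the 48 positions downstream of the cleavage site. It was transcribed in vitro for 2 h at 37 °C, allowing co-transcriptional self-cleavage, then reverse-transcribed with a template-switching oligonucleotide, PCR-amplified and deep-sequenced. Cleavage status was scored from reads with or without upstream sequence. Relative activity is fraction cleaved normalised to wild type.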

self-cleavage, 0.45:
A8G G44U

self-cleavage, 0.38:
A8G C21U

self-cleavage, 0.43:
A8G G50U

self-cleavage, 0.22:
A8G G51A

self-cleavage, 0.44:
A8G C52A

self-cleavage, 0.12:
A8G G42C
A8G U12C
A8C C52A
A8G U24A
A8U C26U
A7U C52G
A7U C52A
A8G C15A

self-cleavage, 0.48:
A8U C20A

self-cleavage, 0.05:
A7U G42C
A8C C9G
A8U C27G
A7U G47A
A7U G45A
A8U C31G
A7U G53U
A8C C21G
A7U C26G
A8C C31U
A8G C32A
A8G G48C
A8C C15G
A8G G45C
A7U G51U
A8C C25A
A8C C14U
A8U C26G
A8G G49C
A8U C14G
A7U C31U
A8U C33A
A8C G51U
A8G G23C
A8U C25G

self-cleavage, 0.68:
A8G U37C

self-cleavage, 0.13:
A8G G34C
A8G C32G
A8C C27A
A8G G23A
A8G C9A
A8G C15U

self-cleavage, 0.16:
A8G G34U
A8G G53A
A8C U12G
A8G C25U
A8G U12A
A8G G35C

self-cleavage, 0.11:
A8G G53U
A8U C9G
A8C G54U
A8G C27G
A8G C27U
A8G G47A
A8G G51U
A7U G54U
A8U C25U
A7U U18A
A7U U18G
A8U C11U

self-cleavage, 0.58:
A8G C20U
A8G C52G

self-cleavage, 0.27:
A8G G34A
A8G G50C
A8G C26G
A8G G54A

self-cleavage, 0.35:
A8G G35U
A8G G44C

self-cleavage, 0.08:
A8C G35A
A8C G35C
A8C C20A
A8G G53C
A8C U24C
A8G C25G
A8G C25A
A7U G53A
A8C G44U
A8C G23A
A8G C31G
A8C G19C
A8U C21A
A8C U43A
A8C U43G
A8C U43C
A8G G51C
A7U C33U
A8C U18C
A8G G49A
A7U U43A
A8U C15U
A8U C15A
A7U G34A
A7U U37C
A8C G50U
A8C G50C
A7U U18C
A8U C11A
A8U C11G

self-cleavage, 0.73:
A8G C52U

self-cleavage, 0.56:
A8G U37A

self-cleavage, 0.21:
A8C C15A
A8G C33U
A8G G54C

self-cleavage, 0.04:
A7U G49A
A7U G47U
A7U G47C
A7U G45C
A8G G42U
A7U G13A
A8G G48U
A8C C15U
A8C G47U
A8C G47A
A8C C27U
A8C C14A
A8U C14A
A8G G30U
A7U U24C
A8U C33G
A8C G45U
A8C G45A
A8G C26A
A7U C32U
A7U C32G
A7U C27G
A8C G42U
A8C G42C
A8C C32A

self-cleavage, 0.14:
A8G C21A
A8G C27A
A8G G42A
A8G G45U
A8G U43C
A8G C14U

self-cleavage, 0.57:
A8G U18A

self-cleavage, 0.29:
A8G C15G

self-cleavage, 0.39:
A8G G44A
A8G U18C

self-cleavage, 0.25:
A8U C52A

self-cleavage, 0.28:
A8U C21U

self-cleavage, 0.75:
A8G U37G

self-cleavage, 0.4:
A8G G35A

self-cleavage, 0.06:
A8C C33U
A8C C33A
A8U C27A
A7U G23A
A8C G54C
A8U C31U
A8C U12A
A8C C21U
A8C G19U
A8U C20G
A7U G13U
A8G G48A
A7U G50C
A7U G44A
A7U G44C
A7U G22U
A8C U37A
A8G G49U
A8C C11G
A7U G54C
A8G G30A
A7U C31G
A7U G19A
A8C G34C
A8U C32U
A7U G30A
A7U U24A
A7U G35U
A8C G51A
A7U U12G
A8C G53U
A8G G23U
A7U C27U
A7U C27A
A8C G50A
A8C G42A
A8C C26U

self-cleavage, 0.2:
A8G C9G
A8G G22A

self-cleavage, 0.19:
A8G C11U

self-cleavage, 0.09:
A8C G35U
A7U G42A
A8C C20U
A8G C21G
A8U C9U
A8U C9A
A8C G54A
A8G C20G
A8C C21A
A8C C52U
A8G G45A
A7U G44U
A7U G22A
A8C C11U
A8C G22A
A8U C33U
A7U U12A

self-cleavage, 0.17:
A8G C11G
A8C U18G

self-cleavage, 0.07:
A8U C27U
A8C U12C
A8C G44C
A8C G44A
A8C G23U
A8C G19A
A8U C21G
A7U C26U
A8G C32U
A8C
A7U G50A
A7U G50U
A8G G19C
A7U G51A
A8G G47C
A8C C25U
A8G C33G
A7U G22C
A8C U18A
A8C U37C
A7U G54A
A8G G30C
A7U U43G
A7U U43C
A8C G34U
A8C G34A
A8U C32G
A8C G22U
A8C G13C
A7U G35A
A7U G35C
A7U G34U
A8C G53A
A8U C25A
A7U U37A
A8G C14A
A8G G22C

self-cleavage, 0.41:
A8U C20U

self-cleavage, 0.49:
A8G C20A
A8U
A8G U18G

self-cleavage, 0.71:
A8G

self-cleavage, 0.15:
A8G U12G
A8C C52G
A8G G19A
A8G C11A
A8U C15G
A8G U43G
A8G G22U

self-cleavage, 0.1:
A8C C9A
A8G C31U
A8G G19U
A8G U24C
A8G G47U
A8G C33A
A8G G13A
A8C U37G
A7U C52U
A8C C11A
A8U C14U
A7U G19U
A7U U12C
A7U G34C
A8G C9U
A7U U37G
A8G C14G

self-cleavage, 0.01:
A8C C9U
A8C U24G
A7U G48U
A8C C31A
A8C G30U
A8C G30A
A7U C31A
A8C G13U

self-cleavage, 0.03:
A8C C33G
A7U G49C
A7U G49U
A7U G42U
A8C C20G
A8C G49U
A8C U24A
A7U G23C
A7U G23U
A8U C31A
A7U G53C
A7U G48C
A8G C31A
A8C G48U
A8G U24G
A7U G51C
A8C G47C
A8C C25G
A7U C33G
A7U C33A
A8C C27G
A8C C14G
A8C G30C
A8G G13C
A8G G13U
A8U C26A
A7U G19C
A8U C32A
A8C G22C
A8C G13A
A8C G51C
A7U C32A
A8C C32G
A8C C26A

self-cleavage, 0.02:
A8C G49A
A8C G49C
A7U G45U
A7U G48A
A8C G23C
A7U C26A
A8C C31G
A7U G13C
A8C G48A
A8C G48C
A7U G30U
A7U G30C
A7U U24G
A8C G45C
A8C G53C
A8C C32U
A8C C26G

self-cleavage, 0.53:
A8G G50A

self-cleavage, 0.32:
A8G G54U

self-cleavage, 0.23:
A8G U43A

self-cleavage, 0.18:
A8G C26U
